Experimental findings from ChEMBL document CHEMBL2177027, “Exploring the directionality of 5-substitutions in a new series of 5-alkylaminopyrazolo[4,3-e]1,2,4-triazolo[1,5-c]pyrimidine as a strategy to design novel human a(3) adenosine receptor antagonists” (J Med Chem, 2012) are described below.

The target in assay [1] is Adenosine receptors; A1 & A3 (Homo sapiens) (UniProt P30542+P0DMS8). As to the kind of experiment: Selectivity ratio of Ki for human adenosine A1 receptor expressed in CHO cell membrane to Ki for human adenosine A3 receptor expressed in CHO cell membrane. The class given is cell-based.
Assay [2] concerns the target T1, Adenosine receptor A2b (Homo sapiens, UniProt P29275).
T1 sequence (P29275 whole entry): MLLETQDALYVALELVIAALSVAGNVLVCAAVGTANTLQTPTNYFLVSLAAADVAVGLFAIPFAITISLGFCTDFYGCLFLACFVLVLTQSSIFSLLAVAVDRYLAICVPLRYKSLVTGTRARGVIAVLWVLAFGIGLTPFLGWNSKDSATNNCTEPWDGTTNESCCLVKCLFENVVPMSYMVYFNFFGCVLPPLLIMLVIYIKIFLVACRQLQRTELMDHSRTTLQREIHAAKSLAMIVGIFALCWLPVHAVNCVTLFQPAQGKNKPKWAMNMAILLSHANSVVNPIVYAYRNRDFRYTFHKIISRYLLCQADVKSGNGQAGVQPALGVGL
In words: Antagonist activity at human adenosine A2B receptor expressed in CHO cells assessed as NECA-induced adenylate cyclase activity. Format: functional, cell-based. The method, boiled down:
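Membranes from stably transfected CHO cells made with a single high-speed spin of the homogenate. Incubated 20 min with about 150 000 cpm [α-³²P]ATP in mixture lacking EDTA and NaCl. IC50 taken from concentration-dependent inhibition of NECA-stimulated adenylyl cyclase using Hill equation.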

Assay [3] deals with Adenosine receptor A2a (Homo sapiens, UniProt P29274). As to the kind of experiment: Displacement of [3H]NECA from human adenosine A2A receptor expressed in CHO cell membrane. Format: cell membranes. The procedure, abridged: (§1)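 CHO cells stably transfected with the human receptor subtype. Membranes were prepared by a 1000g spin to clear fragments and nuclei, then pelleted from the supernatant at 100 000g. Pellet was resuspended in the respective binding buffer, frozen in liquid nitrogen and stored until radioligand competition binding.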
Chain of Adenosine receptor A2a (P29274 whole entry, the tested form may be a part): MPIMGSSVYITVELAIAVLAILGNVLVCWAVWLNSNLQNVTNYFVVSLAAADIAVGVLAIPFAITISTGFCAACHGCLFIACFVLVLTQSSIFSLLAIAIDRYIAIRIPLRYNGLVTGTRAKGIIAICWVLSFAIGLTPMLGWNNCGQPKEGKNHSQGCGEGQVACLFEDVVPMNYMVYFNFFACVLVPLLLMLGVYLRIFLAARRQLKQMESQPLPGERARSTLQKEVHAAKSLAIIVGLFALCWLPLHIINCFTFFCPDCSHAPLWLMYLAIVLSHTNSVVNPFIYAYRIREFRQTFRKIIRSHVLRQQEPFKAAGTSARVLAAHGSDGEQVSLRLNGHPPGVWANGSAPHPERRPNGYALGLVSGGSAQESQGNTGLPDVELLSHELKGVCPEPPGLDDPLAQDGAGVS
On the technique in general: In a radioligand displacement assay an active substance lowers the binding of a labelled ligand.

A short description of assay [4]: Selectivity ratio of Ki for human adenosine A1 receptor expressed in CHO cell membrane to Ki for human adenosine A2A receptor expressed in CHO cell membrane. Format: cell-based.
Assay [5] has as its target T2, Adenosine receptor A1 (Homo sapiens, UniProt P30542).
T2 sequence (P30542 whole entry): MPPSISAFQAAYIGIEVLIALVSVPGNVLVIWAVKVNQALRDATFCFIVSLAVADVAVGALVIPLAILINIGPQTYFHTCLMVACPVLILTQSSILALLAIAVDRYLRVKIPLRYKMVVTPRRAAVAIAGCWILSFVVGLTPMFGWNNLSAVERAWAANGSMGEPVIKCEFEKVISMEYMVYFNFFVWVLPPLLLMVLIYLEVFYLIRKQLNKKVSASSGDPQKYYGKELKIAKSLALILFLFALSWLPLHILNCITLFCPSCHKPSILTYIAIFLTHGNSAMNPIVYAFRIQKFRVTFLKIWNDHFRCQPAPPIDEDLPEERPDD
In words: Displacement of [3H]CCPA from human adenosine A1 receptor expressed in CHO cell membrane. Format: cell membranes. The procedure, abridged: as §1

Assay [6] in a line: Selectivity ratio of Ki for human adenosine A2A receptor expressed in CHO cell membrane to Ki for human adenosine A3 receptor expressed in CHO cell membrane. Format: cell-based.
For assay [7], the target named is T3, Adenosine receptor A3 (Homo sapiens, UniProt P0DMS8).
T3 sequence (P0DMS8 whole entry): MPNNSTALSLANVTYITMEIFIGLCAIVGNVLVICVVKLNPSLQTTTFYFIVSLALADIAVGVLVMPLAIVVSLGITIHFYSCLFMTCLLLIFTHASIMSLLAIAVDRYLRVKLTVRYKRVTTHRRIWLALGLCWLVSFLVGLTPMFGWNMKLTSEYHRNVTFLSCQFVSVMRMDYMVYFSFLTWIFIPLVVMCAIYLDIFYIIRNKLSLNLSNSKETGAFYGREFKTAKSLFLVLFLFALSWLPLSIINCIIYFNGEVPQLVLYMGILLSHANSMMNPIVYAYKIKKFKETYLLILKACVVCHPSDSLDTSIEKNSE
In words: Displacement of [3H]NECA from human adenosine A3 receptor expressed in CHO cell membrane. The class given is cell membranes. The procedure, abridged: as §1

The Ki is the dissociation constant of the complex between target and ligand, obtained from inhibition or displacement.

As to `CNc1nc2nn(C)cc2c2nc(-c3ccco3)nn12`, the Ratio Ki in assay [1] came out at 30.4; in assay [4], 5.24; in assay [6], 5.8. For the same compound, the Ki was 2110 nM in assay [2], 368 nM in assay [3], 1930 nM in assay [5] and 63.4 nM in assay [7].

Turning to `Cn1cc2c(nc(NC3CCCC3)n3nc(-c4ccco4)nc23)n1`, the Ratio Ki in assay [1] is 10.4; in assay [4] it was 0.62; in assay [6], 16.9. The Ki in assay [2] came out at 2650 nM; in assay [3] it was 130 nM; in assay [5] it was 80.1 nM; in assay [7] it was 7.68 nM.

Turning to `CCCCCC(C)Nc1nc2nn(C)cc2c2nc(-c3ccco3)nn12` (stereo not given), the Ratio Ki in assay [1] was 28.8; in assay [4], 0.56; in assay [6] it was 51.7. Also, the Ki in assay [2] turned out to be 7660 nM; in assay [3] it was 446 nM; in assay [5], 248 nM; in assay [7] it was 8.62 nM.

In the case of `CCCCCNc1nc2nn(C)cc2c2nc(-c3ccco3)nn12`, the results for the Ratio Ki in assay [1], in assay [4] and in assay [6] were 32.9, 2.86 and 11.5, respectively. Further, the Ki came out at 3980 nM in assay [2], 168 nM in assay [3], 481 nM in assay [5] and 14.6 nM in assay [7].

On to `CCC(C)Nc1nc2nn(C)cc2c2nc(-c3ccco3)nn12` (racemic), for which the Ratio Ki in assay [1] was found to be 25; in assay [4] it was 0.53; in assay [6] it was 47.4. The Ki in assay [2] turned out to be 3860 nM; in assay [3], 248 nM; in assay [5], 131 nM; in assay [7], 5.23 nM.

Turning to `Cn1cc2c(nc(NCCc3c[nH]c4ccccc34)n3nc(-c4ccco4)nc23)n1`, the Ratio Ki was found to be 40.4 in assay [1], 16.2 in assay [4] and 2.49 in assay [6]. Besides, the Ki came out at 2870 nM in assay [2], 77 nM in assay [3], 1250 nM in assay [5] and 30.9 nM in assay [7].

For the compound `Cn1cc2c(nc(NC3C4CC5CC(C4)CC3C5)n3nc(-c4ccco4)nc23)n1` (stereo not given), the Ratio Ki in assay [1] was found to be 39.9; in assay [4], 0.88; in assay [6], 45.1. The Ki in assay [2] is above 10000 nM; in assay [3], 848 nM; in assay [5] it was 750 nM; in assay [7], 18.8 nM.

As to `Cn1cc2c(nc(NC3CCCCCCC3)n3nc(-c4ccco4)nc23)n1`, the Ratio Ki is 31.2 in assay [1], 1.73 in assay [4] and 18 in assay [6]. Besides, the Ki in assay [2] is above 10000 nM; in assay [3], 279 nM; in assay [5] it was 484 nM; in assay [7] it was 15.5 nM.

For the compound `Cn1cc2c(nc(NCCc3ccccc3)n3nc(-c4ccco4)nc23)n1`, the Ratio Ki was determined as 13.9 in assay [1], 15.9 in assay [4] and 0.87 in assay [6]. In addition, the Ki in assay [2] worked out at 2790 nM; in assay [3], 46.1 nM; in assay [5], 733 nM; in assay [7], 52.8 nM.

Turning to `CCCCC(CC)CNc1nc2nn(C)cc2c2nc(-c3ccco3)nn12` (stereo not given), the figures for the Ratio Ki in assay [1], in assay [4] and in assay [6] were 158, 1.18 and 134, respectively. The Ki in assay [2] was above 10000 nM; in assay [3], 512 nM; in assay [5], 605 nM; in assay [7], 3.82 nM.

As for `CN(c1nc2nn(C)cc2c2nc(-c3ccco3)nn12)C1CCCCC1`, the Ratio Ki in assay [1] amounted to 31.2; in assay [4], 0.37; in assay [6], 83.5. Also, the Ki in assay [2] was above 10000 nM; in assay [3], 2730 nM; in assay [5], 1020 nM; in assay [7], 32.7 nM.

For `CCOc1nc2nn(C)cc2c2nc(-c3ccco3)nn12`, the Ratio Ki in assay [1] was 42.6; in assay [4] it was 1.27; in assay [6], 33.6. Besides, the Ki in assay [2] is above 10000 nM; in assay [3], 6120 nM; in assay [5], 7750 nM; in assay [7], 182 nM.

Take `CC[C@@H](C)Nc1nc2nn(C)cc2c2nc(-c3ccco3)nn12`: the Ratio Ki in assay [1] is 27.8; in assay [4], 0.61; in assay [6], 45.9. Moreover, the Ki in assay [2] is 4810 nM; in assay [3], 272 nM; in assay [5] it was 165 nM; in assay [7], 5.93 nM.

Consider `CCNc1nc2nn(C)cc2c2nc(-c3ccco3)nn12`, for which the Ratio Ki in assay [1] came to 13.6; in assay [4], 2.9; in assay [6], 4.68. Also, the Ki in assay [2] stood at 2160 nM; in assay [3] it was 208 nM; in assay [5] it was 604 nM; in assay [7] it was 44.4 nM.

With `CCC(CO)Nc1nc2nn(C)cc2c2nc(-c3ccco3)nn12` (stereo not given), the figures for the Ratio Ki in assay [1], in assay [4] and in assay [6] were 3.48, 1.06 and 3.29, respectively. Also, the Ki in assay [2] is above 10000 nM; in assay [3], 207 nM; in assay [5] it was 219 nM; in assay [7] it was 62.9 nM.
